Consider twelve molecules from ChEMBL document CHEMBL4304758, “Development of Peptide-Based Sirtuin Defatty-Acylase Inhibitors Identified by the Fluorescence Probe, SFP3, That Can Efficiently Measure Defatty-Acylase Activity of Sirtuin” (J Med Chem, 2019).

Assay [1] concerns the target T1, NAD-dependent protein deacetylase sirtuin-2 (Homo sapiens) (UniProt Q8IXJ6).
T1 sequence (whole entry): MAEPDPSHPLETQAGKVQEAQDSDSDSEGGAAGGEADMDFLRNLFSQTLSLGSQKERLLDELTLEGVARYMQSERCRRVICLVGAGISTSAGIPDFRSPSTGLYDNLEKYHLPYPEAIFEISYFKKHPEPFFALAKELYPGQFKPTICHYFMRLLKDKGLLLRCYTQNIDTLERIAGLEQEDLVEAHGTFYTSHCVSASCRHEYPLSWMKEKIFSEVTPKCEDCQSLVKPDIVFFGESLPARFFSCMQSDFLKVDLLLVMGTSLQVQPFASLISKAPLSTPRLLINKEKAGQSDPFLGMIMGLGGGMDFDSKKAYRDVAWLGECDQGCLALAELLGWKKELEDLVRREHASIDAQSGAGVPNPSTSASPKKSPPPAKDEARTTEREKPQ
The assay can be described thus: Inhibition of recombinant human SIRT2 defatty-acylase activity at 2 uM using SFP3 as substrate measured at 5 mins interval for 60 mins in presence of NAD+ by fluorescence assay relative to control.

Assay [2] addresses T2, NAD-dependent protein deacetylase sirtuin-3, mitochondrial (Homo sapiens) (UniProt Q9NTG7).
T2 sequence (whole entry): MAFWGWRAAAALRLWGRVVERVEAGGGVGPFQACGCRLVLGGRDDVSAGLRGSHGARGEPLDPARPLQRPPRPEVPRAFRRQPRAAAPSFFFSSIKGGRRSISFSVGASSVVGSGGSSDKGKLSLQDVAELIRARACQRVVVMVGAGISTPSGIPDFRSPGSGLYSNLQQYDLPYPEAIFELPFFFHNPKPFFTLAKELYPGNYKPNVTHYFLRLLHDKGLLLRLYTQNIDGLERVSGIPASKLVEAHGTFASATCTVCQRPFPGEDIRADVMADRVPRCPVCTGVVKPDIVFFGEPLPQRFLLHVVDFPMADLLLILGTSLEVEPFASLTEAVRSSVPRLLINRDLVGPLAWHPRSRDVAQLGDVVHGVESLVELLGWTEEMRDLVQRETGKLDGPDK
The assay can be described thus: Inhibition of recombinant human SIRT3 (118 to 399 residues) demyristoylase activity expressed in Escherichia coli at 1 uM using p53(Myr)-AMC as substrate measured after 3 hrs in presence of NAD+ and trypsin by fluorescence assay relative to control. The method, boiled down:
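SIRT3 at 120 nM with 50 μM p53(Myr)-AMC and 500 μM NAD⁺ in Tris-HCl pH 8.0/NaCl/DTT/Triton buffer, 0.5% DMSO, 3 h at room temperature. Trypsin (100 nM) plus nicotinamide (1 mM) then added. Fluorescence Ex 355/Em 460 nm every 5 min for 20 min at 37 °C. n = 3.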

The target of assay [3] is T1, NAD-dependent protein deacetylase sirtuin-2 (Homo sapiens). The assay can be described thus: Inhibition of recombinant human SIRT2 demyristoylase activity at 1 uM using p53(Myr)-AMC as substrate measured after 3 hrs in presence of NAD+ and trypsin by fluorescence assay relative to control.
For assay [4], the target named is NAD-dependent protein deacylase sirtuin-6 (Homo sapiens) (UniProt Q8N6T7). The assay can be described thus: Inhibition of recombinant human N-terminal polyhis-tagged SIRT6 (1 to 355 residues) defatty-acylase activity expressed in Escherichia coli at 2 uM using SFP3 as substrate measured at 5 mins interval for 60 mins in presence of NAD+ by fluorescence assay relative to control.
Sequence of NAD-dependent protein deacylase sirtuin-6 (Homo sapiens) (Q8N6T7 whole entry, the tested form may be a part): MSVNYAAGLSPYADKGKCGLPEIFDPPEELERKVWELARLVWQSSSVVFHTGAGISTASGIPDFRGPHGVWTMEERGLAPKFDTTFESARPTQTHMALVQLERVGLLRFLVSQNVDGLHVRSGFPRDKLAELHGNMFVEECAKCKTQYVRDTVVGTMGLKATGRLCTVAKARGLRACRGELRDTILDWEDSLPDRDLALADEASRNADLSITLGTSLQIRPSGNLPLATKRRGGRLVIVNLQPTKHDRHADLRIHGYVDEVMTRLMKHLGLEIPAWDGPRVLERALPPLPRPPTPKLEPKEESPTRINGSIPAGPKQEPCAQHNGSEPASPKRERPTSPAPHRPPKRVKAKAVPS

Assay [5] has as its target T3, NAD-dependent protein deacetylase sirtuin-1 (Homo sapiens) (UniProt Q96EB6).
T3 sequence (whole entry): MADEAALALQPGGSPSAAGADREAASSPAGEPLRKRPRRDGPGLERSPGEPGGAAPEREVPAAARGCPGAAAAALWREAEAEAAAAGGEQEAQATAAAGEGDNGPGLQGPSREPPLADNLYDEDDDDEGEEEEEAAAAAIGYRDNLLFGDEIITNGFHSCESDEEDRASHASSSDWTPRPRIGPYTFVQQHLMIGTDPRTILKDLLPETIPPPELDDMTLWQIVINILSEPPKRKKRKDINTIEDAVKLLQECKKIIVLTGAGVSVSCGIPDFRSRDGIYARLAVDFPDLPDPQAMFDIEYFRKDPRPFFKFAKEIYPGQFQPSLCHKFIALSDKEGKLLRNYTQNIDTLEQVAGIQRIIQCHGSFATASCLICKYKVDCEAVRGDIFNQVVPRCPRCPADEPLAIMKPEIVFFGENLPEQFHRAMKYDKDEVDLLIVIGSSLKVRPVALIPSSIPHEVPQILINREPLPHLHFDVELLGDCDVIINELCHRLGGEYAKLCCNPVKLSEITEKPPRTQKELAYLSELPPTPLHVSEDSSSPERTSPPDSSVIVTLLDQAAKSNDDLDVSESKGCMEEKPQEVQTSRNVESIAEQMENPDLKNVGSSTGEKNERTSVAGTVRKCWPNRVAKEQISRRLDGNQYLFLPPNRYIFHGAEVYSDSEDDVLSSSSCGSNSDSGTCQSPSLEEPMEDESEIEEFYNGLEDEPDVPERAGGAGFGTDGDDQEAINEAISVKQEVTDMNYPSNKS
The assay can be described thus: Inhibition of recombinant human C-terminal His6-tagged SIRT1 (Met1 to Ser747 residues) defatty-acylase activity expressed in Escherichia coli at 2 uM using SFP3 as substrate measured at 5 mins interval for 60 mins in presence of NAD+ by fluorescence assay relative to control.

In assay [6] the target is T3, NAD-dependent protein deacetylase sirtuin-1 (Homo sapiens). The assay can be described thus: Inhibition of recombinant human C-terminal His6-tagged SIRT1 (Met1 to Ser747 residues) demyristoylase activity expressed in Escherichia coli at 1 uM using p53(Myr)-AMC as substrate measured after 3 hrs in presence of NAD+ and trypsin by fluorescence assay relative to control. A digest of the protocol:
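SIRT1 at 14 nM final with 50 μM p53(Myr)-AMC and 500 μM NAD⁺ in Tris-HCl pH 8.0/NaCl/DTT/Triton buffer, 0.5% DMSO, 3 h at room temperature. Trypsin (100 nM final) plus nicotinamide (1 mM final) then added. Fluorescence Ex 355/Em 460 nm read every 5 min for 20 min at 37 °C. n = 3.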

For assay [7], the target named is T2, NAD-dependent protein deacetylase sirtuin-3, mitochondrial (Homo sapiens). The assay can be described thus: Inhibition of recombinant human SIRT3 (118 to 399 residues) defatty-acylase activity expressed in Escherichia coli at 2 uM using SFP3 as substrate measured at 5 mins interval for 60 mins in presence of NAD+ by fluorescence assay relative to control. A digest of the protocol: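 SIRT3 at 60 nM final with 2.5 μM SFP3 and 500 μM NAD⁺ in Tris-HCl pH 8.0, 150 mM NaCl, 1 mM DTT, 0.05% Triton X-100. Final DMSO 0.2%, or 0.5% for AGK2/NAM. Fluorescence Ex 485/Em 535 nm every 5 min for 60 min at 37 °C. n = 3.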

The subject of a further assay is HeLa. Kind of assay: Cytotoxicity against human HeLa cells assessed as reduction in cell viability at 50 uM measured after 72 hrs by CCK8 assay. The format is functional, cell-based. The method, boiled down:
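HeLa cells, 1.0 × 10⁴ per well on PLL-coated plates, grown overnight in DMEM with 10% FBS and penicillin/streptomycin, 37 °C, 5% CO₂. Compounds added in DMEM (2% DMSO stock), range 1.56–50 μM final, for 72 h. CCK-8 reagent then 2 h at 37 °C, absorbance read at 450 nm. DMSO control.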
Background: Tetrazolium dyes change colour on reduction, which living cells bring about.

The target of assay [8] is T1, NAD-dependent protein deacetylase sirtuin-2 (Homo sapiens). Kind of assay: Inhibition of recombinant human SIRT2 demyristoylase activity using H4K16-Myr as substrate measured after 2 hrs in presence of NAD+ by HPLC analysis. The method, boiled down: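 H4K16-Myr at 100 μM with 500 μM NAD⁺ and 175 nM SIRT2 in Tris-HCl pH 8.0/NaCl/Triton buffer without DTT, 0.5% DMSO, 2 h at 37 °C. Inhibitors at 0.1–10 μM; AGK2 at 50 μM, NAM at 500 μM. Stopped with HCl/MeOH. Demyristoylated H4K16 product measured by HPLC at 280 nm. Percent inhibition, n = 3.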

The target is the same in assay [9]. The assay can be described thus: Inhibition of recombinant human SIRT2 deacylation activity using H4K16-Ac as substrate measured after 30 mins in presence of NAD+ by HPLC analysis. The method, boiled down:
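H4K16-Ac peptide at 100 μM with 500 μM NAD⁺ and 175 nM SIRT2 in Tris-HCl pH 8.0/NaCl/Triton buffer lacking DTT, 0.5% DMSO, 30 min at 37 °C. Inhibitors at 0.01–10 μM. Stopped with HCl in MeOH. Deacetylated product quantified by reversed-phase HPLC at 280 nm.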

Counter-ions that a name gives are not always drawn. The source made the active and inactive calls. The calls are words filed in the database; no cut-off is given here. Residues, ends and D or L forms follow the SMILES beside them. *: point of attachment. Phenylacetyl(4-E-phenylazo) = O=C(Cc1ccc(/N=N/c2ccccc2)cc1)*; X5 = CCN(CC)c1ccc(/N=N/c2ccc(CC(=O)*)cc2)cc1; X2 = CN(C)c1ccc(/N=N/c2ccc(C(=O)*)cc2)cc1; Tfa = O=C(C(F)(F)F)*

Regarding `C[C@H](NC(=O)[C@H](CCCCNC(=O)Cc1ccc(/N=N/c2ccc(OCc3ccccc3)cc2)cc1)NC(=O)OCc1ccccc1)C(N)=O`, the inhibition (in general, the change of the read-out against control, counted positive when it falls) is 13% in assay [1]; 5.6% in [2]; 3.2% in assay [3]; -7.4% in assay [4]; 1.3% in [5]; 2.8% in assay [6]. Further, in assay [7], the inhibition was -0.08%.
Consider `CC[C@H](C)[C@H](NC(=O)[C@H](CCCNC(=N)N)NC(C)=O)C(=O)N[C@@H](CCCCNC(=O)C(F)(F)F)C(=O)N[C@@H](CCCNC(=N)N)C(=O)N[C@@H](Cc1ccc(O)cc1)C(N)=O` (Ac-RIK(Tfa)RY-NH2), for which the inhibition in assay [2] was 58%; in assay [4], 3.1%; in [5], 16%; in [6], 32%.
For the molecule `CC[C@H](C)[C@H](NC(=O)[C@@H](NC(=O)[C@H](CCCCNC(=O)c1ccc(/N=N/c2ccc(N(C)C)cc2)cc1)NC(=O)[C@H](CC(=O)O)NC(=O)[C@H](CO)NC(C)=O)[C@@H](C)O)C(N)=O` (Ac-SDK(X2)TI-NH2), the inhibition is 7.8% in assay [1]; -1.1% in [2]; 2% in assay [3]; 11% in assay [4]; 8.9% in assay [5]; 3.2% in assay [6]. Besides, the inhibition in assay [7] was found to be 10%.
On to `CC[C@H](C)[C@H](NC(C)=O)C(=O)N[C@@H](CCCCNC(=O)Cc1ccc(/N=N/c2ccccc2)cc1)C(=O)N[C@@H](CCCNC(=N)N)C(N)=O`, for which, in assay [4], the inhibition stood at 28%.
The same measure, in the same setting: as for `CC[C@H](C)[C@H](NC(=O)[C@H](CCCNC(=N)N)NC(C)=O)C(=O)N[C@@H](CCCCNC(=O)Cc1ccc(/N=N/c2ccc(N(CC)CC)cc2)cc1)C(=O)N[C@@H](CCCNC(=N)N)C(=O)N[C@@H](Cc1ccc(O)cc1)C(N)=O` (Ac-RIK(X5)RY-NH2), the figure is 28%.
With `CCCCCCCCCCCCCC(=S)NCCCC[C@H](NC(=O)OCc1ccccc1)C(=O)Nc1ccccc1`, the inhibition in assay [2] was -1.2%; in assay [4], -3.3%; in [5], 0.81%; in assay [6] it was 2.7%; in assay [7], -0.9%. Further, the result with HeLa was Active.
On to `CC[C@H](C)[C@H](NC(=O)[C@H](CCCNC(=N)N)NC(C)=O)C(=O)N[C@@H](CCCCNC(=O)Cc1ccc(/N=N/c2ccccc2)cc1)C(=O)N[C@@H](CCCNC(=N)N)C(=O)N[C@@H](Cc1ccc(O)cc1)C(N)=O` (Ac-RIK(Phenylacetyl(4-E-phenylazo))RY-NH2), for which the values for the inhibition entry in assay [8], in assay [9] and in assay [4] were “Dose-dependent effect”, “Dose-dependent effect” and 32%, respectively. Moreover, the outcome in the assay with HeLa was inactive.
Consider `CC[C@H](C)[C@H](NC(=O)[C@H](CCCCNC(=O)Cc1ccc(/N=N/c2ccccc2)cc1)NC(=O)[C@@H](NC(C)=O)C(C)C)C(=O)N[C@@H](CCCCN)C(=O)N[C@@H](CCCCN)C(N)=O` (Ac-VK(Phenylacetyl(4-E-phenylazo))IKK-NH2), for which, in assay [4], the inhibition came to 0.64%.
`C[C@H](NC(=O)[C@H](CCCCNC(=O)Cc1ccc(/N=N/c2ccc(O)cc2)cc1)NC(=O)OCc1ccccc1)C(N)=O`: the inhibition in [1] is 18%; in assay [2] it was 2.6%; in assay [3], 5.3%; in assay [4], 3.8%; in assay [5] it was 8.8%; in [6], 20%. In addition, the inhibition in assay [7] stood at 5.9%.
Consider `Cc1cc(C)nc(SCC(=O)Nc2ncc(Cc3cccc4ccccc34)s2)n1`, for which the inhibition in assay [4] was -2.2%.
As to `CC[C@H](C)[C@H](NC(=O)[C@@H](NC(=O)[C@H](CCCCNC(=O)Cc1ccc(/N=N/c2ccccc2)cc1)NC(=O)[C@H](CC(=O)O)NC(=O)[C@H](CO)NC(C)=O)[C@@H](C)O)C(N)=O` (Ac-SDK(Phenylacetyl(4-E-phenylazo))TI-NH2), the inhibition in assay [2] turned out to be 5.6%; in [3], 17%; in [4], 2.6%; in assay [5] it was 18%; in [6], 31%; in [7], 14%.
Regarding `C[C@H](NC(=O)[C@H](CCCCNC(=O)Cc1ccc(/N=N/c2ccc(OCCc3ccccc3)cc2)cc1)NC(=O)OCc1ccccc1)C(N)=O`, the inhibition is 1.4% in assay [1]; -0.13% in assay [2]; 2.9% in assay [3]; -0.32% in assay [4]; 2% in assay [5]; 6.3% in assay [6]. The inhibition in [7] worked out at 7%.
